Assay outcomes from PubChem.
Arbovirus anti: blocks arbovirus infection. arbovirus infection cell-based antiviral screen. inhibition, % at 10 µM. 0.37% of 200,000 active; in the data active means inhibition above about 30%
Rad51 HR inh: Rad51 (human) homologous recombination inhibition; Q06609; hRad51 DNA strand exchange, fluorescence dequenching; inhibition, % at 10 µM; 0.085% of 200,000 active;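 active means inhibition above 40% at the single screening dose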;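 further: 0% = DMSO control wells and 100% = blanks with heterologous ssDNA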
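Test system: preformed human Rad51 ssDNA filaments; also added: Donor/quencher-labelled 47-bp dsDNA substrate; doses: 10 µM final, single point; times: 37 °C 15-min filament assembly, 30-min compound preincubation, 15-min exchange; detection: FRET fluorescence dequenching, excitation 485 nm, emission 520 nm; read-out basis: Fluorescence-based percent inhibition, control- and blank-normalised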
PKD1 kinase inh: blocks activity of human protein kinase D1. Q15139. 0.056% of 200,000 active. inhibition, % (test concentration not listed). AID 797. PKD1 kinase fluorescence polarization assay
Target sequence (Q15139 whole entry, looked up): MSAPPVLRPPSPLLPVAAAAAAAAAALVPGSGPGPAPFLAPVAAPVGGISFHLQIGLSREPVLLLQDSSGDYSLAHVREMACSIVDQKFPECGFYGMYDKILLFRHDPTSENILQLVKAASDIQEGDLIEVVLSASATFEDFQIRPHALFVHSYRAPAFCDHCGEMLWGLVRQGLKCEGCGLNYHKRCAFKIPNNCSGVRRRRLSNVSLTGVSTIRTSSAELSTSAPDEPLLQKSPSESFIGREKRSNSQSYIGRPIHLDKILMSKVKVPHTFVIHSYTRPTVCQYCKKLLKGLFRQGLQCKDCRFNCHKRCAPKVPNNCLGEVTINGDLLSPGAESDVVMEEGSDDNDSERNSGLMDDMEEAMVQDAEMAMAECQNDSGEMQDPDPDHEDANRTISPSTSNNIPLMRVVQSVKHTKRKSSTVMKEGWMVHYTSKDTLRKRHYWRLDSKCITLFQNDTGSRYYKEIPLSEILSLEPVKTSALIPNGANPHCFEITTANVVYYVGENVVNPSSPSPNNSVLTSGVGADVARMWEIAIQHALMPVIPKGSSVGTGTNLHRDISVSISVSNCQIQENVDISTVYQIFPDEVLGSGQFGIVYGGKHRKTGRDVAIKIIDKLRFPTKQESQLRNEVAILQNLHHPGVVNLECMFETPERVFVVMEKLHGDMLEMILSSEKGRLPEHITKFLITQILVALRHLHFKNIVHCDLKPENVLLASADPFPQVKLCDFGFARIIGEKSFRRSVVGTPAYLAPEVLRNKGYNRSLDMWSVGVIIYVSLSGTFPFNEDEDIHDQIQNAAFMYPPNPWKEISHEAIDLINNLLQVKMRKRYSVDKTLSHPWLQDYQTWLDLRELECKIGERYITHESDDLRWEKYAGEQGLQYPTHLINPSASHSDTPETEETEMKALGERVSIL
Wee1 stabilizer: human Wee1 degradation inhibition, primary screen; AID 1321; reporter increase, % at 5 µM; HeLa Luc-Wee1K328M stability, luciferase luminescence; 100% = proteasome inhibitor MG132 effect; 1.2% of 220,000 active; P30291;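 active means activation above the mean of all tested compounds plus 3 SD, set per screening run, cut at about 8.8% in these data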;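 further: cells exposed to compound for 20 h before luminescence read; 0% = DMSO alone and 100% = MG132 at 30 µM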
CHOP inhibitor: blocks CHOP induction under ER stress | CHO-K1 CHOP-promoter luciferase, tunicamycin-induced, 15-18 h | inhibition, % at 10 µM | 3.8% of 220,000 active | AID 2732;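 active means compounds that reduced the stress-induced luciferase reporter signal by more than about 70% of percent inhibition, limit read from the data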;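 further: 0% = tunicamycin plus vehicle and 100% = wells without tunicamycin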
L major viab: reduces viability of Leishmania major promastigotes; 9% of 200,000 active; resazurin fluorescence viability; AID 1063; inhibition, % at 10 µM;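 further: promastigotes grown with compound for 44 hours at 28 °C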
* hit, by the source's call; . = no result given. An excerpt weighted towards active compounds, which were near 12% of everything screened. Unless noted, no stated cut-off is given here; in the data, active means inhibition above about 50%; inactive means the rest.

SMILES	Arbovirus anti	Rad51 HR inh	PKD1 kinase inh	Wee1 stabilizer	CHOP inhibitor	L major viab
CCOC(=O)C1C(c2ccc(O)c(O)c2)NC(=S)NC1(O)C(F)(F)F (stereo not drawn)	3.0	-0.9	-1.3	-1.1	18.4	-2.8
CCOC(=O)c1c(SC)[nH]c2c(Cl)cccc2c1=O	.	.	.	2.5	13.2	.
Cn1nnnc1SCC(=O)c1ccc2c(c1)OCCO2	-0.5	1.5	1.6	-1.0	-13.5	-8.3
O=C(N1CCOCC1)N1CCN(C(c2ccccc2)c2ccccc2)CC1	-2.7	0.7	-7.4	0.1	-13.0	-3.4
O=C(c1cnc2n(c1=O)CCS2)N1CCN(c2ccccc2Cl)CC1	6.4	0.9	-4.3	-1.4	18.8	-5.5
OCCC1CN(C2CCN(c3ccccc3)CC2)CCN1Cc1ccc(F)c(F)c1 (stereo not drawn)	-12.7	4.4	2.5	3.3	34.4	92.9*
Cc1ccc2[nH]c(=O)c(-c3noc(-c4ccncc4)n3)cc2c1	.	.	-4.1	0.2	.	19.8
Cc1ccc(NS(=O)(=O)c2ccc(Cl)c(NC(=S)NC(=O)C3CCCCC3)c2)cc1Cl	-38.1	9.4	-2.6	-3.1	95.6*	25.4
CS(=O)(=O)N(Cc1ccc(C(=O)NN=C2CCCC2)cc1)c1ccccc1	4.2	3.0	-7.9	9.3*	17.2	43.5
NC(=O)C(=O)O	.	.	.	.	2.0	.
O=C(Nc1nc2c(s1)CCCC2)c1ccc(Br)s1	37.7*	2.6	-0.1	1.3	7.6	35.0
CCOC(=O)c1c(NC(=O)C2COc3ccccc3O2)sc2c1CCN(Cc1ccccc1)C2 (stereo not drawn)	10.6	-6.3	-3.9	-3.5	14.4	57.8*
Cc1cccc(S(=O)(=O)NCCC(=O)OCC(=O)Nc2ccc(C#N)cc2)c1	1.6	6.2	5.2	1.3	16.8	18.3
CCOC(=O)C(C)Oc1cccc2c(=O)n(CC(=O)NCc3ccc(F)cc3)ccc12 (stereo not drawn)	.	.	.	1.3	19.7	.
CC(C)N1C(=O)/C(=C\c2nc3ccccc3c(=O)n2-c2ccccc2)c2ccccc21	-42.0	-12.1	7.5	-1.0	14.8	99.4*
Cn1c(NC(=O)c2ccccc2NC(=O)C(C)(C)C)nc2ccccc21	-4.3	-5.9	-6.0	-0.2	33.0	77.2*
O=C(NC(C(=O)N/N=C/c1ccccn1)c1n[nH]c(=O)c2ccccc12)c1ccccc1 (stereo not drawn)	.	-2.5	.	-0.7	-4.5	.
N#CC1(NC(=O)CN2CCN(S(=O)(=O)c3ccccc3F)CC2)CCCC1	.	1.4	.	-1.3	15.5	.
O=C(NNC(=O)c1cc(OCC(F)(F)F)ccc1OCC(F)(F)F)c1ccc(Cl)c(Cl)c1	-7.2	3.5	1.5	-1.9	81.6*	-8.7
c1ccc2oc(-c3ccn[nH]3)cc2c1	.	-19.7	.	5.3	13.6	.
CC(=O)Nc1nc(C)c(C(C)=O)s1	-1.8	8.1	0.5	2.1	-22.9	-0.5
COc1ccc(-c2nn(-c3ccccc3)cc2/C=N/NC(=O)c2cccc(S(=O)(=O)Nc3ccccc3Cl)c2)cc1	-18.3	.	4.8	-0.1	2.2	81.3*
CC(C(=O)N(C)Cc1ccccc1)N1CCN(C/C=C/c2ccccc2)CC1 (stereo not drawn)	.	.	.	-1.6	15.2	.
CCN(Cc1ccccc1)c1ccc(N=Nc2nn(C)c(C)c2[N+](=O)[O-])cc1	-9.4	5.4	12.0	-2.6	-15.3	1.2
COc1cc(-c2nnc(CSc3nnc(N)s3)o2)cc(OC)c1OC	10.8	4.1	1.1	2.8	19.1	0.3
SMILES	Arbovirus anti	Rad51 HR inh	PKD1 kinase inh	Wee1 stabilizer	CHOP inhibitor	L major viab
CCOc1ccccc1NC(=O)CCC(=O)Nc1ccc2nc(N3CCN(C)CC3)cc(C)c2c1	9.7	.	-2.6	-0.6	-6.4	74.0*
Cc1ccc(N2C(=O)CC(NNC(=O)Cc3ccc(F)cc3)C2=O)cc1Cl (stereo not drawn)	.	9.3	.	0.3	2.5	.
O=C1C=C(Nc2ccc(Cl)cc2)CC(c2ccc(Cl)cc2)C1 (stereo not drawn)	-15.6	4.8	-4.5	0.3	24.3	56.0*
Cn1c(SCC(=O)c2ccc3c(c2)Cc2ccccc2-3)nnc1-c1cccc(N)c1	-3.2	3.9	6.5	-1.7	93.5*	33.0
C=CCn1c(=O)c2ccccc2n2c(SCC(=O)Nc3sc(C)c(CC)c3C(=O)OCC)nnc12	5.1	.	-7.7	-1.2	52.1	70.8*
COc1ccc(NC(=S)N2CCCN(Cc3cccc(Cl)c3)C2)cc1	3.4	19.0	-5.1	5.1	-18.2	93.7*
Cc1ccc(NC(=O)CCCSc2ccccc2)cc1S(=O)(=O)N1CCOCC1	5.8	-34.0	-1.9	-1.1	3.9	46.1
O=C(N/N=C/c1ccc(O)cc1)c1cccc(C(F)(F)F)c1	-6.8	-7.7	2.5	-1.7	43.3	10.6
Brc1ccccc1OCCCCCN1CCCC1	11.0	3.4	-6.8	1.4	11.0	97.5*
COc1cc(OC)c(C(=O)OC(C)C(=O)Nc2cccc(C(F)(F)F)c2)cc1OC (stereo not drawn)	3.5	6.2	0.9	-1.5	39.5	46.7
NC(=O)CNc1n[nH]c(=S)[nH]c1=O	6.6	-24.8	-0.3	-0.1	-0.2	-2.6
CCOC(=O)c1c(NC(=O)CN(C)C2CCN(C)CC2)sc(C(=O)Nc2ccccc2)c1C	-27.8	3.0	-6.3	-1.5	23.0	100.6*
O=C(Cn1nnc2ccccc21)NNC(=O)c1ccccc1	.	23.3	.	-0.8	0.7	.
O=[N+]([O-])c1cnn(-c2nc(-c3ccccc3)cc(C(F)(F)F)n2)c1	-2.5	-10.3	0.6	0.3	-38.4	-7.0
CCOc1ccc(C(=O)NCC(=O)OCC(=O)Nc2ccc(C)c(S(=O)(=O)N(C)C)c2)cc1	5.0	15.2	-3.4	-2.5	17.4	-2.4
Cc1ccc(C)c2[nH]c(=O)c(CN(Cc3cccs3)C(=S)NCc3ccco3)cc12	15.3	.	2.7	1.1	66.0	70.3*
COc1ccc(C(CNC(=O)c2oc3ccc(Br)cc3c2C)N2CCCCC2)cc1 (stereo not drawn)	20.3	-3.4	2.4	0.3	78.4*	60.5*
CCN(CC)C1=C(Cl)C(=O)C(Cl)C12OCCO2 (stereo not drawn)	.	-1.4	.	2.4	2.9	.
CCCN(CC(=O)Nc1ccccc1C)C(=O)CCl	-16.2	19.8	0.6	0.4	-68.5	52.6*
O=[N+]([O-])c1ccc(/C=N/NS(=O)(=O)c2ccc(Cl)cc2)o1	-10.0	22.3	-31.3	-0.9	-18.2	53.4*
CCSc1nnc(NC(=O)c2ccc(Br)s2)s1	31.0*	0.2	-7.2	-0.3	.	6.2
CCOC(=O)c1sc(NCc2ccco2)c(-c2nc3ccccc3s2)c1N	-26.2	-21.1	0.2	-0.3	21.9	-3.6
CC(=O)c1ccc(OCCCN2CCCCC2)cc1	-2.3	3.0	4.1	0.3	-19.6	88.1*
Cc1ccc(NC(=O)Cn2c(O)c(N=NC(=O)c3ccncc3)c3ccccc32)cc1	-14.7	-3.6	-5.7	-0.5	52.1	-2.1
COc1ccccc1NC(=S)NCCSc1ccc(C)cc1	33.5*	-0.8	-0.3	1.1	34.0	1.6
COC(=O)[C@@]1(Cc2ccccc2)[C@@H]2C(=CC(=O)[C@H]2CC(=O)C(=O)N(C)C)CN1C(=O)c1ccccc1	-1.3	5.9	-3.4	-0.8	44.1	99.8*
COc1ccc(NCc2nc3ccccc3n2CCOc2ccc(C)cc2)cc1	-19.8	32.4	-6.8	-3.3	57.9	90.6*
COc1ccc(/C=N/Nc2cc(C)nc(-n3nc(C)cc3C)n2)c(OC)c1	-40.3	0.8	22.1	-0.5	65.1	99.5*
